The test has as its target Cruzipain (Trypanosoma cruzi, UniProt P25779). The experiment in a line: Inhibition of Trypanosoma cruzi cruzain preincubated for 5 mins before substrate addition in presence of 0.01% Triton X-100. Summed up: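 Cruzain IC50s were measured from dose-response curves with Triton X-100 in the assay buffer at either 0.01% or 0.001%. At 0.001% Triton, some runs included pre-incubation with BSA.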

Bounds are passed on as bounds.

Usually IC50 stands for the concentration at which inhibition is half-maximal.

Sequence of Cruzipain (P25779 whole entry): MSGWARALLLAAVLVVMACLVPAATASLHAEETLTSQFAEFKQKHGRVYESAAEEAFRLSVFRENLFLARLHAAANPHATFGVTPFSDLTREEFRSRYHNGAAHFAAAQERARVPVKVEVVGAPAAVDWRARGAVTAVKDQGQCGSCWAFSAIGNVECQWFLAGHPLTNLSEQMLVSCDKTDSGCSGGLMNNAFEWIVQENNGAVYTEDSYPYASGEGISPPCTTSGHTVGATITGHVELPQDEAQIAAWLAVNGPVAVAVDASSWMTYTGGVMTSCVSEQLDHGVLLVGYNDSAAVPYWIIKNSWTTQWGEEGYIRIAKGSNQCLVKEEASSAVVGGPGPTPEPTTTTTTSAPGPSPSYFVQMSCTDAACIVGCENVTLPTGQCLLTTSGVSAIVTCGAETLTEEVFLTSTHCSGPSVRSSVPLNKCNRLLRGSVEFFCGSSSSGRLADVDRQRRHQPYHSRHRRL

`Nc1ccccc1-c1nnc(C(=O)Nc2cccc(N3CCCC3)c2)o1` [5-(2-Amino-phenyl)-[1,3,4]oxadiazole-2-carboxylic acid(3-pyrrolidin-1-yl-phenyl)-amide]: the IC50 is > 100 µM.
As for `Cc1cc(NC(=O)c2nnc(-c3ccccc3N)o2)[nH]n1` [5-(2-Amino-phenyl)-[1,3,4]oxadiazole-2-carboxylic acid(5-methyl-2H-pyrazol-3-yl)-amide], the IC50 is > 100 µM.
`Cc1ccc(-c2cc(NC(=O)c3nnc(-c4ccccc4N)o3)[nH]n2)cc1` [5-(2-Amino-phenyl)-[1,3,4]oxadiazole-2-carboxylic acid(5-p-tolyl-2H-pyrazol-3-yl)-amide]: the half-inhibitory concentration (IC50) is > 100 µM.
With `Nc1ccccc1-c1nnc(C(=O)Nc2cc(-c3ccccc3)n[nH]2)o1` [5-(2-Amino-phenyl)-[1,3,4]oxadiazole-2-carboxylic acid(5-phenyl-2H-pyrazol-3-yl)-amide] the figure was > 100 µM.
Regarding `CC(C)(C)c1cc(NC(=O)c2nnc(-c3ccccc3N)o2)[nH]n1` [5-(2-Amino-phenyl)-[1,3,4]oxadiazole-2-carboxylic acid(5-tert-butyl-2H-pyrazol-3-yl)-amide], the IC50 was > 50 µM.
With `Nc1ccccc1-c1nnc(C(=O)Nc2ccc3oc4c(c3c2)CCCC4)o1` [5-(2-Amino-phenyl)-[1,3,4]oxadiazole-2-carboxylic acid(6,7,8,9-tetrahydrodibenzofuran-2-yl)-amide] the figure was > 100 µM; with `COc1ccc(-c2cc(NC(=O)c3nnc(-c4ccccc4N)o3)[nH]n2)cc1` [5-(2-Amino-phenyl)-[1,3,4]oxadiazole-2-carboxylic acid[5-(4-methoxy-phenyl)-1Hpyrazol-3-yl]-amide], > 100 µM.

(Values after BindingDB's records for doi:10.1021/jm9009229 (University of California, 2010).)
